Reference: article PMC6656587 (Bioorganic chemistry, 2019)
In brackets after ≈: the same amount, converted by molar mass.

Columns and labels:
[1] = system: PAM212 keratinocytes; test: PAM212 keratinocyte growth inhibition with UVA light; format: cell-based, mouse; details: plus UVA light
[2] = Solubility maximum under the assay's conditions; format: physicochemical; details: 37 °C, plasma or biological fluid, kinetic from dmso stock
[3] = system: plasmid pZeoSV DNA; test: Plasmid DNA nicking and unwinding assay with UVA light; format: biochemical; details: for Percentage of nicked plasmid: neutral agarose gels
In short: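 pZeoSV plasmid (75 ng per 10 μL) in TE buffer (10 mM Tris–HCl, 1 mM EDTA, pH 8), with test compound added from a 100× DMSO concentrate. UVA (320–400 nm) was given as for the cell cultures: 2.4 mW/cm2, 1.28 J/cm2. Aliquots taken before and after UVA were run on 1.2% neutral (Tris-acetate-EDTA) or alkaline agarose and stained with ethidium bromide. Percent nicked plasmid came from band image analysis.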

[4] = known measured logP used in the discussion; ref not given; cited from earlier work
[5] = system: MCF-7 breast carcinoma cell line; details: read-out: IC50, phototoxicity; cited from earlier work

**Q.** Which “photo-activity on keratinocyte growth (in words)” value (“photo-activity” for short) [1] does the source give for `Cc1cc(=O)oc2c(C)c(O)c([N+](=O)[O-])cc12` [Compound 18, 4,8-dimethyl-6-nitro-7-hydroxycoumarin] here?
**A.** no photocytotoxicity

**Q.** And the solubility [2]?
**A.** 100 µM (≈ 23.5 µg/mL)

**Q.** With `O=c1cc(C(F)(F)F)c2ccc(O)cc2o1` [Compound 47, 4-trifluoromethyl-7-hydroxycoumarin] as the molecule, how does the “photo-activity” value [1] read?
**A.** inactive

**Q.** With `Cc1c(I)c(=O)oc2c(C)c(O)ccc12` [Compound 71, 3-Iodo-4,8-dimethyl-7-hydroxycoumarin] as the molecule, how does the “Percentage of nicked plasmid” value ([3]; 1 μM coumarin plus UVA light) read?
**A.** 6.8%

**Q.** What about the “Percentage of nicked plasmid” value ([3]; 10 μM coumarin plus UVA light) of the same molecule?
**A.** 80.2%

**Q.** What about the “Percentage of nicked plasmid” value ([3]; 100 μM coumarin plus UVA light) of the same molecule?
**A.** 98.6%

**Q.** What about the “linearization of the plasmid compared to the 7-allyloxy ethers 14 and 58” value ([3]; plus UVA light) of the same molecule?
**A.** nearly five times greater linearization

**Q.** And the “effect on plasmid DNA (in words)” value ([3]; plus UVA light, alkaline gels)?
**A.** Generally similar results

**Q.** What about the “effect on plasmid DNA (in words)” value ([3]; plus UVA light, neutral gels) of the same molecule?
**A.** concentration-dependent alteration in migration

**Q.** Which “photo-activity” value [1] does the source give for `Cc1c(O)ccc2c(C(F)(F)F)cc(=O)oc12` [Compound 37, 4-trifluoromethyl-8-methyl-7-hydroxycoumarin] here?
**A.** inactive

**Q.** With `Cc1c(F)c(=O)oc2c(C)c(O)ccc12` [Compound 68, 3-fluoro-4,8-dimethyl-7-hydroxycoumarin] as the molecule, how does the “photo-activity” value [1] read?
**A.** no activity

**Q.** For `Cc1cc(=O)oc2c(C)c(O)ccc12` [Compound 12, 4,8-dimethyl-7-hydroxycoumarin], which logP [4] is on record?
**A.** 2.1

**Q.** For `O=c1ccc2ccc(O)cc2o1` [Compound 1, umbelliferone], which IC50 [5] is on record?
**A.** 476 µM

**Q.** What about the “photo-activity” value [1] of the same molecule?
**A.** no activity

**Q.** Which “Percentage of nicked plasmid” value ([3]; 1 μM coumarin plus UVA light) does the source give for `C=CCOc1ccc2c(C)c(Br)c(=O)oc2c1C` [Compound 58, 4,8-dimethyl-3-bromo-7-allyloxycoumarin] here?
**A.** 3.2%

**Q.** And the “Percentage of nicked plasmid” value ([3]; 10 μM coumarin plus UVA light)?
**A.** 12.0%

**Q.** And the “Percentage of nicked plasmid” value ([3]; 100 μM coumarin plus UVA light)?
**A.** 20.2%

**Q.** What about the “effect on plasmid DNA (in words)” value ([3]; plus UVA light, neutral gels) of the same molecule?
**A.** concentration-dependent alteration in migration
